Reference: article PMC3866046 (Biochemical pharmacology, 2013)
pIC50: −log10 of the molar value. Like-named read-outs stand apart in the source and are kept apart here. Values belong to the compound of their own block, whether it stands above or below them.

What was measured:
human ENT4 = settings: read-out: apparent Km of adenosine transport; pH 5.5; cited from earlier work
mouse ENT4 = settings: read-out: apparent Km of adenosine transport; pH 5.5; cited from earlier work
hENT2 [1] = target: T1, hENT2 (Homo sapiens, UniProt Q14542); test: Inhibition of [3H]uridine uptake in PK15/hENT2 cells; type: cell-based
T1 sequence (Q14542 1-456): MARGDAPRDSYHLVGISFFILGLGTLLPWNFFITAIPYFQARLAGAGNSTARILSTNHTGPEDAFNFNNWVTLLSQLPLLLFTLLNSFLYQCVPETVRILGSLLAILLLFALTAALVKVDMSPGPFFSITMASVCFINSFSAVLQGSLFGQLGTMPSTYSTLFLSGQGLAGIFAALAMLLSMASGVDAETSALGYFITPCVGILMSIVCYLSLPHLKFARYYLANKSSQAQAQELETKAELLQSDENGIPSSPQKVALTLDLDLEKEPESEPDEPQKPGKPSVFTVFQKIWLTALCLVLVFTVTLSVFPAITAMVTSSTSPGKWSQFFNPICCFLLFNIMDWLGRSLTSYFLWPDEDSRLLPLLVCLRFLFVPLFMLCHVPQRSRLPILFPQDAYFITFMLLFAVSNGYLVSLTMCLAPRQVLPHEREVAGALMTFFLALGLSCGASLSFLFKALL
How it was run: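 PK15 cells stably expressing hENT2, in sodium-free choline chloride buffer at pH 7.4. Test compound was added for 15 min, either at graded concentrations or at 10 μM for screening; 0.2 μM [3H]uridine was then taken up for 2 min. Stopped with ice-cold PBS washes, lysed in Triton X-100, scintillation counted. Triplicates; screening uptake given as % of compound-free uptake; IC50 by nonlinear fit.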

PK15-hENT4 cells = test: MTT assay for cell viability; type: cell-based, porcine; settings: 10 μM, 24 hours, compared with camptothecin
How it was run: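 PK15NTD (nucleoside-transporter-deficient) cells stably expressing recombinant hENT4 were trypsinised and seeded at 5 × 10^3 cells/well in MEM. […] MTT (5 mg/ml stock in PBS) was added for 4 h at 37 °C. Formazan was dissolved in 0.04 N HCl/isopropanol for 3 h at room temperature, and absorbance was read at 570 nm.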

hENT4 = target: T2, hENT4 (Homo sapiens, UniProt Q7RTT9); test: Inhibition of [3H]adenosine uptake in PK15/hENT4 cells at pH 6.0; type: cell-based
T2 sequence (Q7RTT9 1-530): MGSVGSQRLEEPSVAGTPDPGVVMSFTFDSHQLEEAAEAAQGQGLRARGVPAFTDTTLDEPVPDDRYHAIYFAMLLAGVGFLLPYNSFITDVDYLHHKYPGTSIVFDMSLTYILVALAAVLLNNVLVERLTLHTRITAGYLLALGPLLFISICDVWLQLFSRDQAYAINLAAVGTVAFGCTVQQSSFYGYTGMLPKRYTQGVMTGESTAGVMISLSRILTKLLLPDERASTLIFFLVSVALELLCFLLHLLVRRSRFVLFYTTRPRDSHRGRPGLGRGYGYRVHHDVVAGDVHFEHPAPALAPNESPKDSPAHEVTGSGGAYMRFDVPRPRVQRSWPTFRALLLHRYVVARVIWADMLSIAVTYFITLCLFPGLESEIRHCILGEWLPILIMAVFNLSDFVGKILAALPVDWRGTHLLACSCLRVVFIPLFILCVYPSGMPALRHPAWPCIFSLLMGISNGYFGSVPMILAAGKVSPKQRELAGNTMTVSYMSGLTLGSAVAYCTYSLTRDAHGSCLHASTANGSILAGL
How it was run: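 PK15NTD porcine kidney cells stably expressing FLAG-tagged hENT4 (cDNA cloned from HUVECs, G418-selected). Cells preincubated 15 min with graded test compound concentrations in transport buffer at pH 6.0, then given 0.2 μM [3H]adenosine for 2 min. Stopped by aspiration and three ice-cold PBS washes, lysed in 5% Triton X-100, scintillation counted. Triplicates; IC50 by nonlinear fitting.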

hENT2 [2] = target: T1, hENT2; settings: read-out: hENT2 IC50; cited from earlier work

SMILES: Nc1ncnc2c1ncn2[C@@H]1O[C@H](CO)[C@@H](O)[C@H]1O [adenosine]
Km (human ENT4): 780 µM
Km (mouse ENT4): 130 µM

activity against hENT2 (in words) (hENT2 [1]): active
SMILES: OCCN(CCO)c1nc(N2CCCCCCC2)c2nc(N(CCO)CCO)nc(N3CCCCCCC3)c2n1 [Compound 13, 2,6-bis(diethanolamino)-4,8-diheptamethyleneimino-pyrimido[5,4d]pyrimidine]

selectivity for hENT4 relative to ENT1 (hENT4): about 80 fold
selectivity for hENT4 relative to ENT2 (hENT4): ~20 fold
SMILES: CC(C)CN(CC(C)C)c1nc(NCCO)nc2c(N(CC(C)C)CC(C)C)nc(NCCO)nc12 [Compound 30, 2,6-diethanolamino-4,8-di-(diisobutylamino)-pyrimido[5,4-d]pyrimidine]
cytotoxicity / cell viability (in words) (PK15-hENT4 cells): no cytotoxicity
cytotoxicity / cell viability (in words) (PK15-hENT4 cells; listed as compound 30): significantly non-cytotoxic

pIC50 (hENT2 [1]): 5.87
pIC50 (hENT4): 5.63
SMILES: O=[N+]([O-])c1ccc(CSc2ncnc3c2ncn3[C@@H]2O[C@H](CO)[C@@H](O)[C@H]2O)cc1 [NBMPR, nitrobenzylmercaptopurine ribonucleoside, reference compound]
pIC50 (hENT2 [2]): 5.55
